{"source": "ChEMBL document CHEMBL1137702", "about": "“Identification of hydrolytically stable and selective P2Y(1) receptor agonists” (Eur J Med Chem, 2009)", "key": {"[1]": {"target": "T1, Ectonucleoside triphosphate diphosphohydrolase 1 (Homo sapiens) (UniProt P49961)", "T1 sequence (whole entry)": "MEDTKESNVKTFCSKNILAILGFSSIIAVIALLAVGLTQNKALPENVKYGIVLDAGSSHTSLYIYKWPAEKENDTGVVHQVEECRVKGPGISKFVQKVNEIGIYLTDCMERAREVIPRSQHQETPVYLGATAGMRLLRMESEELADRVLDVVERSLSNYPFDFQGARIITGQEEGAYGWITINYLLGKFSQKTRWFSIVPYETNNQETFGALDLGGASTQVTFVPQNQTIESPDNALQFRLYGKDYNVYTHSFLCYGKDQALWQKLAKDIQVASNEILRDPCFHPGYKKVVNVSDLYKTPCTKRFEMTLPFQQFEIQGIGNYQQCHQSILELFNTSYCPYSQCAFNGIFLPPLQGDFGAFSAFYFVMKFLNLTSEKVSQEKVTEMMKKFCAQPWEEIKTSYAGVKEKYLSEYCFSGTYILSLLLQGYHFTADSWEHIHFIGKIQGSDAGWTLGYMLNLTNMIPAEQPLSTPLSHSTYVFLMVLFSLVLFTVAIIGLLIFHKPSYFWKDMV", "experiment": "Inhibition of human NTPDase 1 expressed in human 293T cells", "assay_type": "cell-based"}, "[2]": {"target": "T2, Ectonucleoside triphosphate diphosphohydrolase 3 (Homo sapiens) (UniProt O75355)", "T2 sequence (whole entry)": "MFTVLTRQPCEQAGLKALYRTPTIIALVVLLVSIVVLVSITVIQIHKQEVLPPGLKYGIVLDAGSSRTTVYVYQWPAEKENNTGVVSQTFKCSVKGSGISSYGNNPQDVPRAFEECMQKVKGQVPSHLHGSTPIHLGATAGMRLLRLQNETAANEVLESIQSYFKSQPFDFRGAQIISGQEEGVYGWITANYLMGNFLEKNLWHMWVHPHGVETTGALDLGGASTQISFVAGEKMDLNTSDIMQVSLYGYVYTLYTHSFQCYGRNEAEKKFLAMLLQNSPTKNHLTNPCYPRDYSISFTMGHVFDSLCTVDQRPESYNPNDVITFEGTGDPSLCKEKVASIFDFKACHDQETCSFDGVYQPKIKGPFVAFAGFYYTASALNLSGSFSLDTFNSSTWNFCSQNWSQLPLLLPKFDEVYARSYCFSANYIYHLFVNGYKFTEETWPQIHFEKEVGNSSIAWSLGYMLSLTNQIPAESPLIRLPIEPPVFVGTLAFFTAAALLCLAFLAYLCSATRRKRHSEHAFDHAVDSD", "experiment": "Activity of human NTPDase 3 expressed in human 293T cells assessed as drug hydrolysis at 100 uM after 20 mins relative to ATP", "assay_type": "cell-based", "parameters": "scale not given: the % may be the effect or the level left", "summary_of_the_method": "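Human NTPDase1, 2, 3 or 8 in crude extracts of transfected 293T cells, pre-incubated 3 min at 37 °C in Tris-Ringer buffer pH 7.4. […] Untransfected-cell extract activity subtracted.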"}, "[3]": {"target": "T2, Ectonucleoside triphosphate diphosphohydrolase 3 (Homo sapiens)", "experiment": "Inhibition of human NTPDase 3 expressed in human 293T cells", "assay_type": "cell-based"}, "[4]": {"target": "T3, Ectonucleotide pyrophosphatase/phosphodiesterase family member 1 (Homo sapiens) (UniProt P22413)", "T3 sequence (whole entry)": "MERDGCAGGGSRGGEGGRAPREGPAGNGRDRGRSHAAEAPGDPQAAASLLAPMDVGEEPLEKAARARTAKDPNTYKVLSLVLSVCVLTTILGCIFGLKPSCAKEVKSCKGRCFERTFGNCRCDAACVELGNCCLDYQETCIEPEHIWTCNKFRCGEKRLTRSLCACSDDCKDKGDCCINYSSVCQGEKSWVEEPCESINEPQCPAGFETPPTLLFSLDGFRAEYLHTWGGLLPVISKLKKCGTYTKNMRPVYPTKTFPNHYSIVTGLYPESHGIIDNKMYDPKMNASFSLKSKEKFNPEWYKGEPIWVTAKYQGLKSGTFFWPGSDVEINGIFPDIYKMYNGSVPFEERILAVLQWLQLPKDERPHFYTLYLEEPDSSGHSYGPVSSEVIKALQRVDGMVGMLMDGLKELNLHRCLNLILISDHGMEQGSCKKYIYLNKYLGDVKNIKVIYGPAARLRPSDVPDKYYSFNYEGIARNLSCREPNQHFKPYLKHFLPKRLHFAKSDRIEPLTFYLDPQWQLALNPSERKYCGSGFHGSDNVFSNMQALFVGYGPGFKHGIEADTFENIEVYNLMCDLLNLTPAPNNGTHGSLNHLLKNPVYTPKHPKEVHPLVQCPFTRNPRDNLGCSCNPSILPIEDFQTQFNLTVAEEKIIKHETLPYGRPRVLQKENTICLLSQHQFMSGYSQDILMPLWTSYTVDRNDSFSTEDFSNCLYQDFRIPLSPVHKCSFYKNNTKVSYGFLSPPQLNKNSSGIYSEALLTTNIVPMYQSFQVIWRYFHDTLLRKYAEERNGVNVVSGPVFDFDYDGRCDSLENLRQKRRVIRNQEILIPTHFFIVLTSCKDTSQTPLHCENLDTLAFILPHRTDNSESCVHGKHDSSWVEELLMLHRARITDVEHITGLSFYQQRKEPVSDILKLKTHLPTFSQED", "experiment": "Activity of human NPP1 expressed in human 293T cells assessed as drug hydrolysis at 100 uM after 20 mins by reverse-phase HPLC relative to p-nitrophenyl-thymidine-5-monophosphate", "assay_type": "cell-based", "parameters": "scale not given: the % may be the effect or the level left", "summary_of_the_method": "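Crude extract of 293T cells transfected with human NPP1 or NPP3, pre-incubated 3 min at 37 °C in 1 mM CaCl2, 140 mM NaCl, 5 mM KCl, 50 mM Tris pH 8.5. Substrate at 100 µM final for 20 min, stopped in ice-cold perchloric acid and neutralized with KOH. Loss of analogue quantified by reverse-phase HPLC with ion-pair phosphate mobile phase pH 7.0. pnp-TMP (p-nitrophenol at 410 nm) served as the 100% reference.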"}, "P2Y purinoceptor 2": {"target": "P2Y purinoceptor 2 (Homo sapiens, UniProt P41231)", "sequence (P41231 whole entry)": "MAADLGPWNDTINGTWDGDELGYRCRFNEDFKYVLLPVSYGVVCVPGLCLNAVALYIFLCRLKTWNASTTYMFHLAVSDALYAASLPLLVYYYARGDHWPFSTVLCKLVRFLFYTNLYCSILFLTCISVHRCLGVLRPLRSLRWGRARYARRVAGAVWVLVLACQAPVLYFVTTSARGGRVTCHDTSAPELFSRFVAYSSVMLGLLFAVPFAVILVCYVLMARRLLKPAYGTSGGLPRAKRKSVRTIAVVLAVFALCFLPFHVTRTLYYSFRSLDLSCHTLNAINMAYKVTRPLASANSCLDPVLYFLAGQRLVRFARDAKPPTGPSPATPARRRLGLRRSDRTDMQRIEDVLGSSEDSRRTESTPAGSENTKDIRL", "experiment": "Antagonist activity at human P2Y2 receptor expressed in human 1321N1 cells assessed as inhibition of UTP-induced increase in intracellular calcium concentration by dual-excitation spectrofluorimetric analysis", "assay_type": "functional, cell-based", "summary_of_the_method": "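Fura-2-loaded suspensions of stably transfected 1321N1 cells were assayed at 37 °C in HEPES-buffered saline pH 7.4 with 1 mM Ca2+ and Mg2+. […] [Ca2+]i was read by dual-excitation spectrofluorometry.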"}}, "note": "Calls of active or inactive are those of the source. The calls are words filed in the database; no cut-off is given here.", "data": [{"smiles": "CSc1nc(N)c2ncn([C@@H]3O[C@H](COP(=O)(O)OP(=O)(O)CP(=O)(O)O)[C@@H](O)[C@H]3O)c2n1", "values": [{"measurement": "Activity", "setting": "[1]", "value": "inactive"}, {"measurement": "Activity", "setting": "[2]", "value": 7, "unit": "%"}, {"measurement": "Activity", "setting": "[3]", "value": "inactive"}, {"measurement": "Activity", "setting": "[4]", "value": 23, "unit": "%"}, {"measurement": "Activity", "setting": "P2Y purinoceptor 2", "value": "inactive"}]}, {"smiles": "BP(=O)(OC[C@H]1O[C@@H](n2cnc3c(N)ncnc32)[C@H](O)[C@@H]1O)OP(=O)(O)CP(=O)(O)O", "note": "(stereo not given in full)", "values": [{"measurement": "Activity", "setting": "[1]", "value": "inactive"}, {"measurement": "Activity", "setting": "[2]", "value": 0, "unit": "%"}, {"measurement": "Activity", "setting": "[3]", "value": "inactive"}, {"measurement": "Activity", "setting": "[4]", "value": 0, "unit": "%"}, {"measurement": "Activity", "setting": "P2Y purinoceptor 2", "value": "inactive"}]}, {"smiles": "BP(=O)(OC[C@H]1O[C@@H](n2cnc3c(N)nc(SC)nc32)[C@H](O)[C@@H]1O)OP(=O)(O)CP(=O)(O)O", "note": "(single isomer, unassigned; diastereomer A)", "values": [{"measurement": "Activity", "setting": "[1]", "value": "inactive"}, {"measurement": "Activity", "setting": "[2]", "value": 2, "unit": "%"}, {"measurement": "Activity", "setting": "[3]", "value": "inactive"}, {"measurement": "Activity", "setting": "[4]", "value": 0, "unit": "%"}, {"measurement": "Activity", "setting": "P2Y purinoceptor 2", "value": "inactive"}]}, {"smiles": "BP(=O)(OC[C@H]1O[C@@H](n2cnc3c(N)nc(SC)nc32)[C@H](O)[C@@H]1O)OP(=O)(O)CP(=O)(O)O", "note": "(single isomer, unassigned; diastereomer B)", "values": [{"measurement": "Activity", "setting": "[1]", "value": "inactive"}, {"measurement": "Activity", "setting": "[2]", "value": 2, "unit": "%"}, {"measurement": "Activity", "setting": "[3]", "value": "inactive"}, {"measurement": "Activity", "setting": "[4]", "value": "< 1", "unit": "%"}, {"measurement": "Activity", "setting": "P2Y purinoceptor 2", "value": "inactive"}]}, {"smiles": "BP(=O)(OC[C@H]1O[C@@H](n2cnc3c(N)ncnc32)[C@H](O)[C@@H]1O)OP(=O)(O)CP(=O)(O)O", "note": "(single isomer, unassigned; diastereomer B)", "values": [{"measurement": "Activity", "setting": "[1]", "value": "inactive"}, {"measurement": "Activity", "setting": "[2]", "value": 6, "unit": "%"}, {"measurement": "Activity", "setting": "[3]", "value": "inactive"}, {"measurement": "Activity", "setting": "[4]", "value": 4, "unit": "%"}, {"measurement": "Activity", "setting": "P2Y purinoceptor 2", "value": "inactive"}]}]}
